Screening results (PubChem)
Shown are actives, neighbours in structure and some others; about 3.5% of the full set was active somewhere.
MrgX1 antagonist = antagonists of human MrgX1 receptor, primary screen, HEK293 cells, Fluo-4 calcium flux. Mas-related G-protein coupled receptor member X1 (Homo sapiens), Q96LB2. BAM8-22 antagonism; active compounds read low. B-score at 10 µM. hit rate 1.3% among 310,000;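 active = calcium-response B-score plate-corrected more than 3 library SD below zero, starting fluorescence within 5 deviations, no agonist response on first addition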;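 also: peak minus trough fluorescence over baseline after final BAM8-22 challenge near maximal dose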
Target sequence (Q96LB2 whole entry, looked up): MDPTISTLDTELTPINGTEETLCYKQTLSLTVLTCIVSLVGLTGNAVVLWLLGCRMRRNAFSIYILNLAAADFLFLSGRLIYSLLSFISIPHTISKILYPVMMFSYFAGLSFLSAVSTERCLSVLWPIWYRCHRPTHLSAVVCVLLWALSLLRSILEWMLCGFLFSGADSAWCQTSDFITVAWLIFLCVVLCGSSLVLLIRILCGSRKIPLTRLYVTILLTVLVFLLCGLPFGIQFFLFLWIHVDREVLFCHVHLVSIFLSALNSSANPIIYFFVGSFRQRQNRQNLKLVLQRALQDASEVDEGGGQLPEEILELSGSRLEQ
RGS4 inh = RGS4 inhibitors, primary screen, cell-based, HEK293 M3R inducible RGS4, calcium flux | Fluo-4 calcium flux; active compounds read high; triggered by carbachol at its EC20 | Regulator of G-protein signaling 4 (Homo sapiens), P49798 | B-score at 10 µM | hit rate 0.45% among 310,000;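 active = B-score, a plate-corrected calcium signal, over three deviations above library mean, with baseline fluorescence within five deviations of library mean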;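 also: RGS4 expression induced by doxycycline in cells with stable M3 receptor; B-score is computed from the integrated fluorescence ratio over baseline after carbachol; higher B-score means a larger calcium signal and so more RGS4 inhibition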
Target sequence (P49798 whole entry, looked up): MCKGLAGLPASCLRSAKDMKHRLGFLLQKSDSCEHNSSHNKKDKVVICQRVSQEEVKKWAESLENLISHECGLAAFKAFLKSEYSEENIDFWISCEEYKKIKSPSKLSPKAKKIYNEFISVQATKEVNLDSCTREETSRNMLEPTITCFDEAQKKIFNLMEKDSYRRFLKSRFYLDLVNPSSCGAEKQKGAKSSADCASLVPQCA
MrgX1 agonist = agonists of human MrgX1 receptor, primary screen, HEK293 cells, Fluo-4 calcium flux. Mas-related G-protein coupled receptor member X1 (Homo sapiens), Q96LB2. Fluo-4 calcium fluorescence, agonist mode; active compounds read high. B-score at 10 µM. hit rate 0.44% among 310,000. AID 588627, 2011;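 active = calcium response B-score plate-corrected fluorescence ratio at least 3 library SD, with starting fluorescence B-score inside 5 SD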
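Material: MrgX1-expressing HEK293 cells / Dosing: compound as first of three additions / Incubation: overnight seeding, then 1 h dark dye loading / Signal: Fluo-4 NW calcium fluorescence / Evaluation: B-scored fluorescence response ratio / Benchmarks: positive and negative control wells on each plate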
MrgX1 allo act = positive allosteric modulators of MrgX1, primary screen, HEK293 cells, Fluo-4 calcium flux. Mas-related G-protein coupled receptor member X1 (Homo sapiens), Q96LB2. FDSS; active compounds read high. B-score at 10 µM. hit rate 0.63% among 310,000. AID 588675, 2011;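 active = plate-corrected calcium response at least 3 library SD above typical, normal starting fluorescence, not activating the receptor alone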;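 also: compound read alongside a low EC10 to EC30 dose of BAM8-22 agonist; peak minus trough fluorescence over baseline measured at the second addition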
RGS4 act = RGS4 potentiators or activators, primary screen, cell-based, HEK293 M3R inducible RGS4, calcium flux; carbachol calcium flux Fluo4; active compounds read low; B-score at 10 µM; hit rate 0.92% among 310,000; AID 463111, 2010;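 active = B-score of the integrated calcium signal more than 4 SD below the library mean, with starting fluorescence not abnormally high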;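 also: negative B-score means reduced calcium response which marks RGS4 activation or potentiation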
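test system = M3R-expressing HEK293 line, RGS4 induced by doxycycline | probe or stimulus = carbachol at ECmax as muscarinic agonist stimulus | timing = dye loading 30 min 37 °C, buffer rest 30 min RT | signal = calcium dye Fluo4 fluorescence | evaluation = B score from integrated fluorescence ratio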
RGS4 activ val = reduced carbachol calcium response, RGS4-induced M3R cells, confirmation, RGS4 activator project, cell-based, HEK293 M3R/RGS4 inducible, calcium flux, duplicate | shares compounds with RGS4 act | carbachol calcium flux Fluo4 | inhibition, % at 10 µM | hit rate 89% among 1,100 | AID 602282, 2012;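 active = inhibition above 3 SD of the buffer control wells, cut at about 41% in these data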;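 also: signal is the integrated peak-minus-minimum Fluo4 fluorescence over baseline ratio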
RGS4 act ctr = activity in cells without induced RGS4 expression; hit rate 82% among 1,100; inhibition, % at 10 µM; HEK293 M3R non-induced RGS4, Fluo4 calcium flux; after carbachol challenge at its EC90; shares compounds with RGS4 act;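 active = inhibition exceeding 3 SD of buffer-only control wells, cut at about 26% in these data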;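 also: percent drop in integrated peak-minus-baseline over baseline Fluo4 ratio after carbachol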
* hit, by the source's call; i = inactive; x = no result shown.

SMILES	MrgX1 antagonist	RGS4 inh	MrgX1 agonist	MrgX1 allo act	RGS4 act	RGS4 activ val	RGS4 act ctr
CCCN(CCC)CCNC(=O)C1(O)c2ccccc2NC(=O)N1c1cccc(OC)c1 (stereo not drawn)	i	i	i	i	i	x	x
COC(=O)c1ccc(CN2CCN(C3CCCC3)C(CCO)C2)cc1 (stereo not drawn)	i	i	i	i	-9.3*	92*	67*
Cc1ccc(Cl)cc1NC1=NC(=S)N(C(C)C)C12CCCCC2	i	i	i	i	-8.3*	80*	41*
Cc1ccc(N2C(=O)c3ccccc3C2C(=O)c2ccc(O)cc2O)cc1 (stereo not drawn)	i	i	i	i	i	x	x
O=C(Nc1nc2ccc(S(=O)(=O)N3CCCC3)cc2s1)c1ccco1	i	i	i	i	-7.6*	0	0
Cc1cc(NCc2ccccn2)n2ncc(-c3ccccc3)c2n1	i	i	i	i	-7.8*	90*	43*
Cc1ccc(N(CCC#N)C(=O)COC(=O)c2ccccc2SCC(=O)N2CCCC2)cc1	i	i	i	i	i	x	x
Nn1c(SCc2cccc(Br)c2)nnc1-c1cccnc1	i	i	i	i	i	x	x
Cn1c(SCc2c(Cl)cccc2Cl)nnc1-c1cccs1	i	i	i	i	-12*	74*	84*
CC(C)c1ccc(NC(=O)c2ccc(NC3=NC4CS(=O)(=O)CC4S3)cc2)cc1 (stereo not drawn)	i	i	i	i	i	x	x
c1nc(N2CCOCC2)c2c3c(sc2n1)CCCC3	i	i	i	i	i	x	x
O=C(Nc1ccc(S(=O)(=O)N2CCCCC2)cc1)C1CCCN(C(=O)c2ccc(Cl)cc2)C1 (stereo not drawn)	i	i	i	i	i	x	x
CCCCc1nc2cc(C(=O)NCc3nccn3CC)ccc2o1	i	i	i	i	-9.1*	92*	78*
Cc1ccc(N2CCN(C(=O)c3cc(-c4ccc(F)cc4)[nH]c3C)CC2C)cc1 (stereo not drawn)	i	i	i	i	i	x	x
O=C(CNC1CCCC1)Nc1ccc(N2CCCCCC2)cc1	i	i	i	i	-8*	84*	36*
CCOC(=O)C1CCN(S(=O)(=O)c2ccc3c(c2)CC(C)N3C(=O)C2CCC2)CC1 (stereo not drawn)	i	i	i	i	-8.2*	57*	0
CCCCC(=O)Nc1ccc(C(=O)NNC(=S)NC(=O)c2ccccc2[N+](=O)[O-])cc1	i	i	i	i	i	x	x
Cn1c(SCC(=O)NCCNC(=O)CSc2nnc(C(F)(F)F)n2C)nnc1C(F)(F)F	i	i	i	i	i	x	x
CC(=O)c1ccc(N2CCN(C(=O)c3cc(-c4ccncc4)nc4ccc(Br)cc34)CC2)cc1	i	i	i	i	-9.3*	68*	0
COc1ccc(-c2csc3ncnc(N4CCN(S(=O)(=O)c5cccs5)CC4)c23)cc1	i	i	i	i	-8.2*	42*	84*
COc1ccc(NC(=O)C2CC(=O)N=C(N)S2)cc1 (stereo not drawn)	i	i	i	i	i	x	x
COc1ccc(-c2cc(C(=O)N3CCN(c4ccccc4F)CC3)c3ccccc3n2)c(OC)c1	i	i	i	i	-8.4*	56*	0
CC1CCCN(CC(=O)Nc2ccc(S(=O)(=O)N3CCCC3)cc2)C1 (stereo not drawn)	i	i	i	i	-9.2*	85*	41*
COc1ccc2nc3sc(C(=O)NCCCN4CCc5ccccc5C4)cc3cc2c1	i	i	i	i	-8.2*	74*	84*
COCCCn1cnc2c(c1=O)c1nc3ccccc3nc1n2-c1ccc(C)cc1	i	i	i	i	i	x	x
SMILES	MrgX1 antagonist	RGS4 inh	MrgX1 agonist	MrgX1 allo act	RGS4 act	RGS4 activ val	RGS4 act ctr
CS(=O)(=O)c1ccc2nc(NC(=O)c3ccc(Cn4cc(Br)cn4)o3)sc2c1	i	i	i	i	-8.8*	63*	0
Cn1cc(C(C[N+](=O)[O-])c2ccccc2)c2ccccc21 (stereo not drawn)	i	i	i	i	i	x	x
COc1ccc(C(O)(C2CCCCC2)C(CN2CCOCC2)c2ccccc2)cc1 (stereo not drawn)	i	i	i	i	i	x	x
O=C(NCc1ccc2c(c1)OCO2)c1ccc2c(c1)N(Cc1c(F)cccc1Cl)C(=O)CS2	i	i	i	i	-7.7*	93*	60*
COc1cccc(-c2ccc(NC(=O)C3CCCN(Cc4cnn(C(C)C)c4)C3)cc2)c1 (stereo not drawn)	i	i	i	i	-11*	92*	79*
O=C(CNC(=O)N1CC(=O)Nc2ccccc21)NCCc1ccc(Cl)cc1	i	i	i	i	i	x	x
COc1ccc(C(=O)c2cnc3ccccc3c2-c2ccccc2)cc1	i	i	i	i	-8.6*	86*	66*
COc1ccc(-c2csc3ncnc(N4CCN(c5ccccc5Cl)CC4)c23)cc1	i	i	i	i	-8.6*	76*	84*
COCCC(=O)N1CCC(Oc2ccc(C(=O)N3C[C@H]4CC[C@H]3C4)cc2)CC1	i	i	i	i	i	x	x
COc1ccc(C(=O)NCCCn2ccnc2)cc1	i	i	i	i	i	x	x
CC(C)C(OC(=O)CN1C(=O)c2ccccc2C1=O)C(=O)NC1CCCC1 (stereo not drawn)	i	i	i	i	i	x	x
OC(Cc1nc2ccccc2[nH]1)c1ccccc1Cl (stereo not drawn)	i	i	i	i	-8.2*	0	0
COC(=O)c1ccccc1NC(=O)c1cn(-c2ccc(C)c(C)c2)c(=O)c2ccccc12	i	i	i	i	-11*	76*	84*
FC(F)(F)C(Oc1nc(Nc2ccc(Cl)cc2)nc(N2CCOCC2)n1)C(F)(F)F	i	i	i	i	i	x	x
Cc1nc(OCc2c(C)noc2C)c2ccccc2n1	i	i	i	i	i	x	x
CCOc1cc(/C=C2/C(=N)N3OC(C)=CC3=NC2=O)ccc1OC(=O)c1ccco1	i	i	i	i	i	x	x
Cc1c(Cl)cccc1NC(=O)CSc1ncnc2c1cnn2CCO	i	i	i	i	i	x	x
O=C(O)c1ccc2c(=O)n3c(nc2c1)/C(=C/c1ccccc1Br)CC3	i	i	i	i	i	x	x
Cc1ccccc1OCc1occc1C(=O)Nc1cccc(-n2cnnn2)c1	i	i	i	i	i	x	x
O=[N+]([O-])c1ccc(N/N=C\c2cccnc2)nc1	i	i	i	i	i	x	x
